This note sets out measurements from ChEMBL document CHEMBL5576109, “Hydantoin derivative dimers as broad-spectrum antimicrobial agents against ESKAPE pathogens with enhanced killing rate and stability” (RSC Med Chem, 2024).

≈ marks a conversion by molar mass, not a printed value. Calls of active or inactive are those of the source.

Data set [1] relates to Escherichia coli. Kind of data set: Induction of outer membrane permeabilization in Escherichia coli ATCC 25922 assessed as increase in fluorescence intensity at 1 to 4 times of MIC incubated for 1 hr by NPN staining based TECAN SPARK microplate reader analysis. Format: functional, organism-based. The essentials:
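Overnight E. coli resuspended in PBS and diluted to OD600 0.1. NPN added (10 µM final) for 30 min. Treated with a range of compound concentrations for 1 h in the dark; fluorescence read at Ex 350 / Em 420 nm.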

A short description of data set [2]: Hemolytic activity in mouse red blood cells assessed as hemolysis incubated for 1 hr by TECAN SPARK microplate reader analysis. Format: toxicity, cell-based, Erythrocyte. Conditions: red blood cells (erythrocytes). The essentials:
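Mouse RBCs washed three times in 1× PBS by centrifugation (3500 rpm, 10 min) and made up as a 5% v/v suspension. Incubated with 2-fold serially diluted compound in PBS for 1 h at 37 °C, then centrifuged. Supernatant diluted in PBS and A540 read. % hemolysis calculated relative to 1% Triton X-100 (100%) and PBS (0%).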

Data set [3] relates to Escherichia coli. Kind of data set: Antibacterial activity against Escherichia coli ATCC 25922 assessed as inhibition of bacterial growth by measuring fold increase in MIC measured after 16 to 18 hrs in presence of 10% DMEM by TECAN SPARK microplate reader analysis. The class given is functional. Conditions: time 16-18 hrs. The essentials: (§1)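 Salt/serum stability. Exponential-phase bacteria incubated 16–18 h with compound in medium supplemented with 10 mM NaCl, 10 mM KCl, 10 mM MgCl2, 10% DMEM or 10% FBS. Stability judged from the change in MIC.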

The subject of data set [4] is Staphylococcus aureus. Kind of data set: Antibacterial activity against methicillin-resistant Staphylococcus aureus ATCC 43300 assessed as reduction bacterial growth after 16 hrs by TECAN SPARK microplate reader analysis. Format: functional. An outline of the steps: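 Broth microdilution in TSB: single colony grown overnight at 37 °C, diluted 100-fold and grown to mid-log phase. 2-fold serial compound dilutions mixed 1:1 with bacteria at 1 × 10^6 CFU/mL, incubated 16 h at 37 °C, absorbance read at 600 nm. MIC taken as lowest concentration giving complete growth inhibition.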

The next data set concerns Acinetobacter baumannii. Kind of data set: Antibacterial activity against Acinetobacter baumannii ATCC 19606 assessed as reduction bacterial growth after 16 hrs by TECAN SPARK microplate reader analysis. Format: functional. An outline of the steps: (§2)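 Single colony grown overnight in 4 mL TSB at 37 °C, diluted 100-fold and grown to mid-log phase. Compounds 2-fold serially diluted in TSB and mixed 1:1 with bacteria in TSB (1 × 10^6 CFU/mL). Incubated 16 h at 37 °C, then A600 read. MIC taken as the lowest concentration giving complete growth inhibition.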

Data set [5] concerns Escherichia coli. Kind of data set: Antibacterial activity against Escherichia coli ATCC 25922 assessed as inhibition of bacterial growth by measuring fold increase in MIC compound preincubated at 120 degree C for 1 hr followed by bacterial culture addition and measured after 16 to 18 hrs by TECAN SPARK microplate reader analysis. The class given is functional. Conditions: time 16-18 hrs.

Data set [6] has as its system Staphylococcus aureus. Kind of data set: Induction of inner membrane permeabilization in Staphylococcus aureus ATCC 29213 assessed as increase in fluorescence intensity incubated for 1 hr by propidium iodide staining based TECAN SPARK microplate reader analysis. The class given is functional, organism-based. The essentials:
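Overnight 37 °C cultures resuspended in PBS and diluted to OD600 0.1. Propidium iodide added (5 µM final) for 30 min. Treated with a range of compound concentrations for 1 h in the dark; fluorescence read at Ex 535 / Em 615 nm.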

The subject of data set [7] is Escherichia coli. Kind of data set: Induction of ROS generation in Escherichia coli ATCC 25922 assessed as fold increase in fluorescence intensity at 0.5 MIC concentration incubated for 30 mins by DCFH-DA staining based analysis. Format: functional. Conditions: 0.5 h. The essentials: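 Overnight 37 °C cultures washed three times and resuspended in PBS, diluted to OD600 0.1, and mixed with DCFH-DA (5 µM). Treated with a range of compound concentrations for 30 min at 37 °C in the dark. Fluorescence read at Ex 488 / Em 530 nm.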

Data set [8] has as its system Staphylococcus aureus. The data set can be described thus: Antibacterial activity against Staphylococcus aureus ATCC 29213 assessed as inhibition of bacterial growth by measuring fold increase in MIC compound preincubated at 40 degree C for 1 hr followed by bacterial culture addition and measured after 16 to 18 hrs by TECAN SPARK microplate reader analysis. Format: functional. The note with it: time 16-18 hrs.

Data set [9] relates to Staphylococcus aureus. The data set can be described thus: Antibacterial activity against Staphylococcus aureus ATCC 29213 assessed as inhibition of bacterial growth by measuring fold increase in MIC measured after 16 to 18 hrs in presence of 10% DMEM by TECAN SPARK microplate reader analysis. Format: functional. Conditions: time 16-18 hrs. The essentials: as §1
In data set [10] the test system is Escherichia coli. The data set can be described thus: Bactericidal activity against Escherichia coli ATCC 25922 assessed as inhibition of bacterial growth at 1 to 4 times of MIC measured within 1 hr mins by time-kill kinetics assay relative to control. Format: functional. An outline of the steps: (§3)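 Bacteria grown at 37 °C to mid-log phase and diluted to 1 × 10^6 CFU/mL. […] Mixtures diluted 10^2–10^4-fold and plated on TSB agar; colonies counted after 20 h at 37 °C.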

Data set [11] relates to Escherichia coli. Kind of data set: Drug resistance, ratio of MIC for Escherichia coli ATCC 25922 after 25 passages to MIC for Escherichia coli ATCC 25922 after initial exposure. The class given is functional. The essentials: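 Serial passage resistance selection: after each broth MIC determination, bacteria from the 1/2 MIC well were withdrawn and diluted to 1 × 10^6 CFU/mL for the next MIC measurement. Repeated for 25 passages; MIC after passage 25 compared with the initial MIC.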

A further data set deals with Enterococcus faecalis. Kind of data set: Antibacterial activity against Enterococcus faecalis ATCC 29212 assessed as reduction bacterial growth after 16 hrs by TECAN SPARK microplate reader analysis. Format: functional. An outline of the steps: as §2
The test system of data set [12] is Staphylococcus aureus. The data set can be described thus: Antibacterial activity against Staphylococcus aureus ATCC 29213 assessed as reduction bacterial growth after 16 hrs by TECAN SPARK microplate reader analysis. The class given is functional. An outline of the steps: as §2
Data set [13] concerns Escherichia coli. The data set can be described thus: Antibacterial activity against Escherichia coli ATCC 25922 assessed as inhibition of bacterial growth by measuring fold increase in MIC measured after 16 to 18 hrs in presence of 10% FBS by TECAN SPARK microplate reader analysis. Conditions: time 16-18 hrs. Format: functional. The essentials:
as §1

For data set [14], the system named is Staphylococcus aureus. The data set can be described thus: Bactericidal activity against Staphylococcus aureus ATCC 29213 assessed as reduction in colony forming units at 4 times of MIC within 15 mins by time-kill kinetics assay. Format: functional, organism-based. The essentials: as §3
Data set [15] relates to Staphylococcus aureus. Kind of data set: Antibacterial activity against Staphylococcus aureus ATCC 29213 assessed as inhibition of bacterial growth by measuring fold increase in MIC compound preincubated at 120 degree C for 1 hr followed by bacterial culture addition and measured after 16 to 18 hrs by TECAN SPARK microplate reader analysis. The class given is functional. The note with it: time 16-18 hrs.

In data set [16] the test system is Staphylococcus aureus. Kind of data set: Antibacterial activity against Staphylococcus aureus ATCC 29213 assessed as inhibition of bacterial growth by measuring fold increase in MIC compound preincubated at 80 degree C for 1 hr followed by bacterial culture addition and measured after 16 to 18 hrs by TECAN SPARK microplate reader analysis. The class given is functional. The note with it: time 16-18 hrs.

The subject of another data set is Pseudomonas aeruginosa. Kind of data set: Antibacterial activity against Pseudomonas aeruginosa CMCC 10104 assessed as reduction bacterial growth after 16 hrs by TECAN SPARK microplate reader analysis. The class given is functional. An outline of the steps: as §2
Data set [17] has as its system Escherichia coli. The data set can be described thus: Antibacterial activity against Escherichia coli ATCC 25922 assessed as inhibition of bacterial growth by measuring fold increase in MIC measured after 16 to 18 hrs in presence of MgCl2 by TECAN SPARK microplate reader analysis. The class given is functional. The note with it: time 16-18 hrs. An outline of the steps: as §1

As a reminder, the HC50 is the concentration giving 50% haemolysis. Usually MIC stands for the smallest concentration in the dilution series that meets the test's criterion for growth inhibition. `CCCCCCN1C(=O)[C@H](CCCCNC(=N)N)N(Cc2ccc(-c3ccc(CN4C(=O)N(CCCCCC)C(=O)[C@@H]4CCCCNC(=N)N)cc3)cc2)C1=O`: the outcome with Escherichia coli [1] and in the data set with Staphylococcus aureus [14] was Active. Moreover, in data set [2], the HC50 at 1 h was found to be 61 µg/mL. Besides, the “fold change (FC)” value in the data set with Escherichia coli [3] is given as 1; in the data set on Escherichia coli [5], 1; in the data set with Escherichia coli [7], roughly 2; in the data set with Staphylococcus aureus [8], 1; with Staphylococcus aureus [9], 1; in the data set with Escherichia coli [13], 1. For the same compound, the “fold change (FC)” value in the data set on Staphylococcus aureus [15], with Staphylococcus aureus [16] and with Escherichia coli [17] was 1 in each case. The MIC with Staphylococcus aureus [4] was 7.81 µg/mL (≈ 10.1 µM); in the data set with Acinetobacter baumannii it was 15.6 µg/mL (≈ 20.2 µM); in the data set on Enterococcus faecalis, 3.91 µg/mL (≈ 5.06 µM); in the data set on Staphylococcus aureus [12], 1.95 µg/mL (≈ 2.52 µM); with Pseudomonas aeruginosa, 15.6 µg/mL (≈ 20.2 µM). For the same compound, the Activity entry with Staphylococcus aureus [6] was “Dose-Dependent Effect”. Moreover, in the data set with Escherichia coli [10], the “inhibition (INH)” value is 100%. In the data set on Escherichia coli [11], the Ratio result was “<=4”.
